What was measured:
[1] = Inhibition of RTK/PI3K/AKT/mTOR signaling in human U87 cells assessed as up regulation of platelet derived growth factor C gene expression at cytotoxic IC50 measured after 48 hrs relative to control; format: cell-based
[2] = Inhibition of RTK/PI3K/AKT/mTOR signaling in human U87 cells assessed as down regulation of NAAA gene expression at cytotoxic IC50 measured after 48 hrs relative to control; format: cell-based; conditions: U-87MG ATCC
Procedure, shortened: (§1)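 Cells were exposed for 48hrs at 37°C in humidified 5% CO₂ to the compound at its previously determined IC₅₀, with Cisplatin at its IC₅₀ and an untreated negative control alongside. Each condition was run in triplicate. RNA was isolated from all samples by the same protocol. Genes were called differentially expressed by DESeq2 at q-value < 0.05 and fold change > 1.5.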

[3] = Inhibition of RTK/PI3K/AKT/mTOR signaling in human U87 cells assessed as down regulation of DTL gene expression at cytotoxic IC50 measured after 48 hrs relative to control; format: cell-based; conditions: U-87MG ATCC
Procedure, shortened: (§2)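 U87 cells grown in MEM with 10% FBS at 37°C, 5% CO2. Cells exposed to IC50 of test compound for 48 hrs, alongside untreated and cisplatin controls, each condition in triplicate. RNA isolated and profiled; differential expression called with DESeq2 (q-value < 0.05, fold change > 1.5), fold change versus untreated.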

[4] = Inhibition of RTK/PI3K/AKT/mTOR signaling in human U87 cells assessed as up regulation of COX19, cytochrome c oxidase assembly factor gene expression at cytotoxic IC50 measured after 48 hrs relative to control; format: cell-based; conditions: U-87MG ATCC; procedure, shortened: as §1
[5] = Inhibition of RTK/PI3K/AKT/mTOR signaling in human U87 cells assessed as down regulation of ZMAT2 gene expression at cytotoxic IC50 measured after 48 hrs relative to control; format: cell-based; conditions: U-87MG ATCC; procedure, shortened: as §1
[6] = Inhibition of RTK/PI3K/AKT/mTOR signaling in human U87 cells assessed as up regulation of AGRN gene expression at cytotoxic IC50 measured after 48 hrs relative to control; format: cell-based; conditions: U-87MG ATCC; procedure, shortened: as §1
[7] = Inhibition of RTK/PI3K/AKT/mTOR signaling in human U87 cells assessed as up regulation of PLD6 gene expression at cytotoxic IC50 measured after 48 hrs relative to control; format: cell-based; conditions: U-87MG ATCC; procedure, shortened: as §1
[8] = Inhibition of RTK/PI3K/AKT/mTOR signaling in human U87 cells assessed as up regulation of SLC45A3 gene expression at cytotoxic IC50 measured after 48 hrs relative to control; format: cell-based; conditions: U-87MG ATCC
[9] = test system: U-87 MG; test: Induction of DNA damage in human U87 cells assessed as change in TAOK3 gene expression at cytotoxic IC50 measured after 48 hrs […] relative to control; format: functional, U-87MG ATCC; procedure, shortened: as §2
[10] = Inhibition of RTK/PI3K/AKT/mTOR signaling in human U87 cells assessed as down regulation of FLII gene expression at cytotoxic IC50 measured after 48 hrs relative to control; format: cell-based; conditions: U-87MG ATCC; procedure, shortened: as §2
[11] = Inhibition of RTK/PI3K/AKT/mTOR signaling in human U87 cells assessed as up regulation of NARS gene expression at cytotoxic IC50 measured after 48 hrs relative to control; format: cell-based; conditions: U-87MG ATCC; procedure, shortened: as §1
[12] = test system: U-87 MG; test: Induction of DNA damage in human U87 cells assessed as change in BTG2 gene expression at cytotoxic IC50 measured after 48 hrs […] relative to control; format: functional, U-87MG ATCC
Procedure, shortened: (§3)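 U87 expression profiling. Cells incubated 48hrs at 37°C, 5% CO₂ with the IC₅₀ concentration, alongside a cisplatin and an untreated control, in triplicate. RNA was isolated by one common protocol and profiled. DEGs were called with DESeq2 (q < 0.05, fold change > 1.5) and expressed as fold change versus untreated.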

[13] = Inhibition of RTK/PI3K/AKT/mTOR signaling in human U87 cells assessed as up regulation of CPLX1 gene expression at cytotoxic IC50 measured after 48 hrs relative to control; format: cell-based; conditions: U-87MG ATCC; procedure, shortened: as §1
[14] = Inhibition of RTK/PI3K/AKT/mTOR signaling in human U87 cells assessed as up regulation of FAM131C gene expression at cytotoxic IC50 measured after 48 hrs relative to control; format: cell-based; conditions: U-87MG ATCC; procedure, shortened: as §1
[15] = Inhibition of RTK/PI3K/AKT/mTOR signaling in human U87 cells assessed as up regulation of zinc finger protein 217 gene expression at cytotoxic IC50 measured after 48 hrs relative to control; format: cell-based; conditions: U-87MG ATCC
[16] = test system: U-87 MG; test: Cell cycle arrest in human U87 cells assessed as change in GADD45A gene expression at cytotoxic IC50 measured after 48 hrs […] relative to control; format: functional, U-87MG ATCC; procedure, shortened: as §3
[17] = Inhibition of RTK/PI3K/AKT/mTOR signaling in human U87 cells assessed as up regulation of tribbles pseudokinase 2 gene expression at cytotoxic IC50 measured after 48 hrs relative to control; format: cell-based; conditions: U-87MG ATCC
[18] = Inhibition of RTK/PI3K/AKT/mTOR signaling in human U87 cells assessed as up regulation of basic transcription factor 3 like 4 gene expression at cytotoxic IC50 measured after 48 hrs relative to control; format: cell-based; conditions: U-87MG ATCC
[19] = test system: U-87 MG; test: Induction of DNA damage in human U87 cells assessed as change in CDKN1A gene expression at cytotoxic IC50 measured after 48 hrs […] relative to control; format: functional, U-87MG ATCC; procedure, shortened: as §3
[20] = Inhibition of RTK/PI3K/AKT/mTOR signaling in human U87 cells assessed as down regulation of DAGLB gene expression at cytotoxic IC50 measured after 48 hrs relative to control; format: cell-based; conditions: U-87MG ATCC; procedure, shortened: as §2
[21] = Inhibition of RTK/PI3K/AKT/mTOR signaling in human U87 cells assessed as up regulation of KLF7 gene expression at cytotoxic IC50 measured after 48 hrs relative to control; format: cell-based; conditions: U-87MG ATCC; procedure, shortened: as §1
[22] = test system: LN-229; test: Induction of apoptosis in human LN229 cells assessed as decrease in caspase-3/7 activation at cytotoxic IC50 measured after 5 hrs by caspase-glo 3/7 luminescence assay relative to control; format: functional; parameters: scale not given: the % may be the effect or the level left
Procedure, shortened: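 Cells grown overnight in 96-well format, then given IC50 for 5 hrs at 37°C, 5% CO2, with negative, positive and blank (medium+DMSO+dye) wells. Equilibrated 30 min at room temperature, Caspase-Glo 3/7 reagent added 1:1 in the dark, luminescence read at 1 hr. Fold change = (test−blank)/(control−blank). Triplicate measurements, at least two independent experiments.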

[23] = Inhibition of RTK/PI3K/AKT/mTOR signaling in human U87 cells assessed as up regulation of NCOR2 gene expression at cytotoxic IC50 measured after 48 hrs relative to control; format: cell-based; conditions: U-87MG ATCC; procedure, shortened: as §1
[24] = test system: U-87 MG; test: Induction of apoptosis in human U87 cells assessed as change in BAX gene expression at cytotoxic IC50 measured after 48 hrs […] relative to control; format: functional, U-87MG ATCC; procedure, shortened: as §2
[25] = Inhibition of RTK/PI3K/AKT/mTOR signaling in human U87 cells assessed as down regulation of NFIL3 gene expression at cytotoxic IC50 measured after 48 hrs relative to control; format: cell-based; conditions: U-87MG ATCC; procedure, shortened: as §1
[26] = Inhibition of RTK/PI3K/AKT/mTOR signaling in human U87 cells assessed as down regulation of XPO6 gene expression at cytotoxic IC50 measured after 48 hrs relative to control; format: cell-based; conditions: U-87MG ATCC; procedure, shortened: as §1
[27] = Inhibition of RTK/PI3K/AKT/mTOR signaling in human U87 cells assessed as down regulation of RFC4 gene expression at cytotoxic IC50 measured after 48 hrs relative to control; format: cell-based; conditions: U-87MG ATCC; procedure, shortened: as §1

Q: With `CC(=O)C(=NNc1ccccc1C#N)C(C)=O` as the compound, how does the log2FC [1] read?
A: 0.883

Q: What about the log2FC [2] of the same compound?
A: -1.57

Q: And the log2FC [3]?
A: -1.56

Q: What about the log2FC [4] of the same compound?
A: 1.33

Q: What about the log2FC [5] of the same compound?
A: -0.716

Q: And the log2FC [6]?
A: 0.578

Q: What about the log2FC [7] of the same compound?
A: 1.77

Q: And the log2FC [8]?
A: 1.61

Q: And the “fold change (FC)” value [9]?
A: -1.929

Q: And the log2FC [10]?
A: -0.583

Q: What about the log2FC [11] of the same compound?
A: 0.53

Q: And the “fold change (FC)” value [12]?
A: 2.177

Q: And the log2FC [13]?
A: 1.75

Q: And the log2FC [14]?
A: 2.04

Q: What about the log2FC [15] of the same compound?
A: 1.37

Q: What about the “fold change (FC)” value [16] of the same compound?
A: -0.9679

Q: What about the log2FC [17] of the same compound?
A: 1.41

Q: And the log2FC [18]?
A: 0.896

Q: And the “fold change (FC)” value [19]?
A: 1.296

Q: And the log2FC [20]?
A: -0.876

Q: What about the log2FC [21] of the same compound?
A: 1.91

Q: And the Activity [22]?
A: 36.1%

Q: What about the log2FC [23] of the same compound?
A: 0.558

Q: What about the log2FC [24] of the same compound?
A: 2.512

Q: What about the log2FC [25] of the same compound?
A: -0.44

Q: And the log2FC [26]?
A: -0.363

Q: What about the log2FC [27] of the same compound?
A: -1

From ChEMBL document CHEMBL4316593 (Eur J Med Chem, 2019)
